What was measured:
[1] = molecular target: JAK1 (Homo sapiens, UniProt P23458); assay: Kinase inhibition assay; type: biochemical
[2] = molecular target: HDAC5 (Homo sapiens, UniProt Q9UQL6); assay: In vitro HDAC enzyme assay; type: biochemical
[3] = molecular target: HDAC7 (Homo sapiens, UniProt Q8WUI4); assay: In vitro HDAC enzyme assay; type: biochemical
[4] = molecular target: HDAC11 (Homo sapiens, UniProt Q96DB2); assay: In vitro HDAC enzyme assay; type: biochemical
[5] = Microsomal stability assay; type: in vitro ADME; conditions: human, human liver microsomes, pH 7.4
Outline: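 Human liver microsomes at 0.8 mg/mL, with magnesium chloride and potassium phosphate buffer (pH 7.4), incubated with test compound at 0.5 μM. Mix prewarmed 5 min at 37 °C, then started with NADPH. Stopped at 0, 5, 10, 15, 30, 60 or 90 min with ice-cold ethyl acetate, spun 4000 rpm for 10 min at 4 °C. Supernatant analysed by LC-MS/MS and half-life determined.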

[6] = tested on: CCRF-CEM; assay: NCI-60 screening, CCRF-CEM; type: cell-based; conditions: Homo sapiens, read-out: GI50, CCRF-CEM
[7] = tested on: A549/ATCC; assay: NCI-60 screening, A549/ATCC; type: cell-based; conditions: Homo sapiens, A549, read-out: GI50, A549/ATCC
[8] = tested on: NCI-H522; assay: NCI-60 screening, NCI-H522; type: cell-based; conditions: Homo sapiens, NCI-H522, read-out: GI50, NCI-H522
[9] = tested on: HCT-116; assay: NCI-60 screening, HCT-116; type: cell-based; conditions: Homo sapiens, HCT-116, read-out: GI50, HCT-116
[10] = tested on: HCT-15; assay: NCI-60 screening, HCT-15; type: cell-based; conditions: Homo sapiens, HCT-15, read-out: GI50, HCT-15
[11] = tested on: SNB-19; assay: NCI-60 screening, SNB-19; type: cell-based; conditions: Homo sapiens, SNB-19, read-out: GI50, SNB-19
[12] = tested on: SNB-75; assay: NCI-60 screening, SNB-75; type: cell-based; conditions: Homo sapiens, SNB-75, read-out: GI50, SNB-75
[13] = tested on: LOX IMVI; assay: NCI-60 screening, LOX IMVI; type: cell-based; conditions: Homo sapiens, read-out: GI50, LOX IMVI
[14] = tested on: UACC-62; assay: NCI-60 screening, UACC-62; type: cell-based; conditions: Homo sapiens, UACC-62, read-out: GI50, UACC-62
[15] = tested on: OVCAR-3; assay: NCI-60 screening, OVCAR-3; type: cell-based; conditions: Homo sapiens, OVCAR-3, read-out: GI50, OVCAR-3
[16] = tested on: 786-0; assay: NCI-60 screening, 786-0; type: cell-based; conditions: Homo sapiens, 786-0, read-out: GI50, 786-0
[17] = tested on: ACHN; assay: NCI-60 screening, ACHN; type: cell-based; conditions: Homo sapiens, read-out: GI50, ACHN
[18] = tested on: MDA-MB-231/ATCC; assay: NCI-60 screening, MDA-MB-231/ATCC; type: cell-based; conditions: Homo sapiens, MDA-MB-231, read-out: GI50, MDA-MB-231/ATCC

HDAC5, sequence (Q9UQL6 whole entry): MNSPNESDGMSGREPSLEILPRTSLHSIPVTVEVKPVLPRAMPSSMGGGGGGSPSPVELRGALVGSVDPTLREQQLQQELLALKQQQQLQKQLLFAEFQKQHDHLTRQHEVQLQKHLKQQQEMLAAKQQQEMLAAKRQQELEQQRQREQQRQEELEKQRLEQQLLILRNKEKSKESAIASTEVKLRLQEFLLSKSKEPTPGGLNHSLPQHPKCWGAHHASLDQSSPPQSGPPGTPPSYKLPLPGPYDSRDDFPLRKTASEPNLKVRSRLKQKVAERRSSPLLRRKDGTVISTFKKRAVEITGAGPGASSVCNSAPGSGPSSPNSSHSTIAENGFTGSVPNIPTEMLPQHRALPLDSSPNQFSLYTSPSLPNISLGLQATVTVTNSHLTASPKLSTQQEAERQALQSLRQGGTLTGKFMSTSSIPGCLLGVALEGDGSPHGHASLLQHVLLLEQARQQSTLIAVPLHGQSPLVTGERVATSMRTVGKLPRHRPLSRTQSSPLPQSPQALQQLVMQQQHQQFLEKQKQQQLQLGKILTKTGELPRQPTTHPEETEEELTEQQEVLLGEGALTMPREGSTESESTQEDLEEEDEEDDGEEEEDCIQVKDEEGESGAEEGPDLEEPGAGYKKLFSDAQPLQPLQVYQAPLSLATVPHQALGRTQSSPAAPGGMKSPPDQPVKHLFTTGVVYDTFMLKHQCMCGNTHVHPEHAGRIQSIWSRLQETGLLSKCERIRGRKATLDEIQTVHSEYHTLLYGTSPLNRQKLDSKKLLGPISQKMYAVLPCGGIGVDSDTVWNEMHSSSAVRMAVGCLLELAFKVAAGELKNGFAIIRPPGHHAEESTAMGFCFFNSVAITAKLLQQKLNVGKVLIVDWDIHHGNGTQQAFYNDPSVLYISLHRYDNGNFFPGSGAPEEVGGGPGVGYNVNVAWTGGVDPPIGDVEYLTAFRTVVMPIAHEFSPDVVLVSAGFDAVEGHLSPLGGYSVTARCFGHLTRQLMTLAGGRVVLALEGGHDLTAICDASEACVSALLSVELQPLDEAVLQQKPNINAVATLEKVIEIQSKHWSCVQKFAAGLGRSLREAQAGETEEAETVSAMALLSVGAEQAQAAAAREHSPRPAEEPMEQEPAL
HDAC7, sequence (Q8WUI4 whole entry): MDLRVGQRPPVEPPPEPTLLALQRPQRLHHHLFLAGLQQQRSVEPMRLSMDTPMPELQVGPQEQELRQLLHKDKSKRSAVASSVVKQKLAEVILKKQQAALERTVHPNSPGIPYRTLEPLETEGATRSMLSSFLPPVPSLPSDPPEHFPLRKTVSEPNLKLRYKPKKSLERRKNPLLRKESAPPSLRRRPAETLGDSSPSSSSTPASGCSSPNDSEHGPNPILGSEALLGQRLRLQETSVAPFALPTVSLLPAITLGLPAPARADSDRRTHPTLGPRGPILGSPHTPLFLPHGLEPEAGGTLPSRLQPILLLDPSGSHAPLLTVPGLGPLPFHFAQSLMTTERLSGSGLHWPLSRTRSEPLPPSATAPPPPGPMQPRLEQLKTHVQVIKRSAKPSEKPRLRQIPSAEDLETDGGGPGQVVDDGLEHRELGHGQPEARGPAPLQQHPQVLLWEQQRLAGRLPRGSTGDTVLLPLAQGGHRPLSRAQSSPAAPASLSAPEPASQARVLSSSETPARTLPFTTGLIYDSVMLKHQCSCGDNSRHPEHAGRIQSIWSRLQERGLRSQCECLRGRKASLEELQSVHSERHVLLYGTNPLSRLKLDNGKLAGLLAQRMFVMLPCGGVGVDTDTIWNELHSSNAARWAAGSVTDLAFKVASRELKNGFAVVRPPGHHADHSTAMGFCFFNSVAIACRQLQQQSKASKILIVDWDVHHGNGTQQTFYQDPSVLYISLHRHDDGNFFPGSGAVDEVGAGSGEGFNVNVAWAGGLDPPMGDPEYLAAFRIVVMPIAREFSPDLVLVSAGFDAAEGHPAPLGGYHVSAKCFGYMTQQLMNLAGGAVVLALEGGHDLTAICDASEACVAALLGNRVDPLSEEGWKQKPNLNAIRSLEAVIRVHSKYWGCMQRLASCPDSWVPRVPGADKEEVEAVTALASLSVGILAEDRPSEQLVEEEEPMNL
JAK1, sequence (P23458 whole entry): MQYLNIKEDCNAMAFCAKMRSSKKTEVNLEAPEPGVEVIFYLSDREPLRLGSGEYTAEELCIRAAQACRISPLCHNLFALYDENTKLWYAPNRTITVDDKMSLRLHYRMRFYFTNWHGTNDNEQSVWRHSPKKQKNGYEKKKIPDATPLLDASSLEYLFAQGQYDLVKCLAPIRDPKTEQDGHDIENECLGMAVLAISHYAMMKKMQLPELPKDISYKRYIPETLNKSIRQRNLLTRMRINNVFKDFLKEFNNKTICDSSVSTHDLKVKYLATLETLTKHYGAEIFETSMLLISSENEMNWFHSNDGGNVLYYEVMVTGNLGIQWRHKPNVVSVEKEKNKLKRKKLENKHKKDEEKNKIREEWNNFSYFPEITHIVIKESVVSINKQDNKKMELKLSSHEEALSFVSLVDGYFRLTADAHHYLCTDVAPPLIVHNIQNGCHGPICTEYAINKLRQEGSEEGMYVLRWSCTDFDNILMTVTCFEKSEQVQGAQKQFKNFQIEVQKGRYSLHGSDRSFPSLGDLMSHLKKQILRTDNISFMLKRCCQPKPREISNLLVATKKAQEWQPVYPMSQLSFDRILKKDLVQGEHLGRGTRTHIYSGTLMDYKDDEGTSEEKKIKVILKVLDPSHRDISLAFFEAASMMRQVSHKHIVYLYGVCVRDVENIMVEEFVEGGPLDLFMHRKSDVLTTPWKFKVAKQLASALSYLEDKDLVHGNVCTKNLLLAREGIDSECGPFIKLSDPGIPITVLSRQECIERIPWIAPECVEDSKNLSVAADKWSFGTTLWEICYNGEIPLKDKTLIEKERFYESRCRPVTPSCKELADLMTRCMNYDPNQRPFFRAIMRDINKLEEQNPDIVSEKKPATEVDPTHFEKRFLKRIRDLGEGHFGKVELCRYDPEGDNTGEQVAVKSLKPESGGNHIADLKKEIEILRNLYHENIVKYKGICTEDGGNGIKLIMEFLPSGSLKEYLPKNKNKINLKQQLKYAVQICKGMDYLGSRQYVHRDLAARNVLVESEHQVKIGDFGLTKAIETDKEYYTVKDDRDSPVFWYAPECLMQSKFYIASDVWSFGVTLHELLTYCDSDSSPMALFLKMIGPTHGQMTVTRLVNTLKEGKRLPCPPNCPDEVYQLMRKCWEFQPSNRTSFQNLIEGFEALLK
HDAC11, sequence (Q96DB2 whole entry): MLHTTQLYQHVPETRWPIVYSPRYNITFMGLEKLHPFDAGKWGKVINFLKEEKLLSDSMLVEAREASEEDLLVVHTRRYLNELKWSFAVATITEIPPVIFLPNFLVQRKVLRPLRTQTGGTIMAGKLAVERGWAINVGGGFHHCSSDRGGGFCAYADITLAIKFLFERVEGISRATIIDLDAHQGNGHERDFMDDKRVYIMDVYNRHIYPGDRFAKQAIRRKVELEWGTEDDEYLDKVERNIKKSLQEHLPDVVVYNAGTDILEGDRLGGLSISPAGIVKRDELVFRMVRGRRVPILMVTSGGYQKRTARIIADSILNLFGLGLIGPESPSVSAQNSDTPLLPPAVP

SMILES: O=C(NO)c1ccc(CNc2nc3cccc(-c4ccc5c(c4)OCO5)n3n2)cc1 [Compound 19, 4-(((5-(Benzo[d][1, 3]dioxol-5-yl)-[1,2, 4]triazolo[1,5-a]pyridin-2-yl)amino)methyl)-N-hydroxybenzamide]
- IC50 [1]: 0.165 ± 0.013 µM
- IC50 [2]: > 50 µM
- HDAC5 IC50 ([2]; duplicate, SD <15%): no activity
- IC50 [3]: 0.715 ± 0.0335 µM
- IC50 [4]: 1.4 ± 0.102 µM
- half-life at 0.5 μM [5]: 14.5 h
- GI50 [6]: 0.31 µM
- GI50 [7]: 0.89 µM
- GI50 [8]: 0.1 µM
- GI50 [9]: 0.44 µM
- GI50 [10]: 0.69 µM
- GI50 [11]: 1 µM
- GI50 [12]: 0.35 µM
- GI50 [13]: 0.69 µM
- GI50 [14]: 0.42 µM
- GI50 [15]: 0.42 µM
- GI50 [16]: 1 µM
- GI50 [17]: 0.55 µM
- GI50 [18]: 0.69 µM
